# 697 NFkB inh – lowers PMA/ionomycin-induced NF-kB signal in 697 B cells | 697 B-cell NF-kB luciferase reporter, 16 h | AID 435022 | inhibition, % at 4 µM | 330,000 compounds, 0.33% hits; in the data active = inhibition above about 35%
# Jurkat NFkB inh – inhibitors of the PMA/ionomycin-induced NF-kB reporter in Jurkat cells | PMA/ionomycin-induced NF-kB luciferase reporter, luminescence | inhibition, % at 4 µM | 330,000 compounds, 0.53% hits | AID 435003; in the data active = inhibition above about 50%
# HSF1 inhib – HSF1 inhibition; AID 2098; 300,000 compounds, 0.77% hits; NIH3T3-HGL HSE-luciferase, MG132-induced, luminescence 8 h; active compounds read low; activity change, negative = inhibition, % at 7.5 µM (by protocol);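 active = more than half of replicate wells show activity change below -50%, luminescence cut by over half; inconclusive = some wells, but at most half, below -50%; inactive = no replicate well below -50%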;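 also: luciferase reports HSF-1 transcriptional activity via heat shock element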
# T cruzi inh – T. cruzi replication inhibition; T. cruzi beta-gal in NIH3T3, luminescence, 90 h; inhibition, % (no concentration beside the values); 300,000 compounds, 1.4% hits; AID 1885;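 active = mean inhibition across valid replicates above about 55%, limit read from the data; inconclusive = mean below that limit but half or more replicates reach it; inactive = mean below it, under half of replicates reach it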;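 also: signal also drops with host cell toxicity which is not excluded here; higher percent means less beta-gal luminescence so fewer parasites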
#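 System – NIH/3T3 host cells with β-galactosidase reporter T. cruzi · Doses – single 50 nL compound addition per well in DMSO · Reagent – 5000 T. cruzi trypomastigotes/well · Medium – Low-serum DMEM with 2% FBS · Timing – ≥90 h infection period, 3 h prior cell attachment · Evaluation – parasite load inhibition, % · Technique – GalScreen luminescence, 60 min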
# GPR7 antag – antagonists of human GPR7 (neuropeptides B/W receptor 1); P48145; GPR7-expressing cells, fluorescence antagonist assay; inhibition, % at 4.4 µM; 290,000 compounds, 1.1% hits; AID 1861; in the data active = inhibition above about 16%, passing the limit was not always enough;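 also: cells stimulated with the agonist NPW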
# Target sequence (P48145 whole entry, looked up): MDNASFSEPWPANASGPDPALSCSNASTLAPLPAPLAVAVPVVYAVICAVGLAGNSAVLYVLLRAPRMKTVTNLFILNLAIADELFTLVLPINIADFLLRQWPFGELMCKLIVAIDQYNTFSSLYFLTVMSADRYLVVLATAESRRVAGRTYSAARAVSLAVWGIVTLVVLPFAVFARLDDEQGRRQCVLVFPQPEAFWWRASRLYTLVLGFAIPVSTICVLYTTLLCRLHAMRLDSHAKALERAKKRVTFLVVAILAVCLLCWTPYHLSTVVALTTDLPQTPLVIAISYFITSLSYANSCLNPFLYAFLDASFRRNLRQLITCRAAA
# HSF1 activator – increases HSF-1 driven luciferase reporter signal; NIH3T3-HGL HSF-1 luciferase reporter, MG132, 8 h; 100% = twice DMSO control signal; activation, % at 9 µM; 300,000 compounds, 1.7% hits; AID 504408;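 active = mean replicate activation of at least 50% with a set share of replicates each reaching 50%; inconclusive = only one of those two conditions met; inactive = mean below 50% and too few replicates reaching it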
# Hits are given with their value; i = inactive; ? = inconclusive; nt = no result shown. Sampled rows, rich in hits. Any-hit rate of the full collection: about 4.8%.
SMILES,697 NFkB inh,Jurkat NFkB inh,HSF1 inhib,T cruzi inh,GPR7 antag,HSF1 activator
O=[N+]([O-])c1cccnc1N1CCC(c2cc(-c3ccc(Cl)cc3Cl)n[nH]2)CC1,i,i,i,i,i,i
Cc1nc(NC(C)c2ccccc2)sc1C(=O)Nc1ccccc1 (stereo not given),i,i,-87,i,i,i
Cc1nc2ccc(NC(=O)c3sccc3C)cc2s1,i,i,i,i,i,60.9
C(=N\Nc1nc2ccccc2[nH]1)/c1ccc2c(c1)OCCO2,i,i,i,i,i,71
O=[N+]([O-])c1ccc(C=Nc2cccc3ccccc23)s1,i,i,i,61,i,i
CC(C)Oc1ccc(CNCCC2(C(C)C)CCOC(C)(C)C2)cc1 (stereo not given),i,i,i,68,i,i
CCC(C)(C)NC(=O)C(c1cccnc1)N(C(=O)c1csnn1)c1ccccc1 (stereo not given),i,i,i,i,i,i
CC(=O)c1cccc(CN2CCCC(CCC(=O)NCc3ccc(F)c(F)c3)C2)c1 (stereo not given),i,i,i,76,i,i
O=C1CC(=C2c3ccccc3-c3ccccc32)C(=O)N1CCN1CCN(c2ccccc2)CC1,i,i,i,i,i,i
O=C(CN1C(=O)c2ccccc2C1=O)Nc1ccccc1C(F)(F)F,i,i,i,i,i,i
Cc1[nH]c2c(ccc3ccccc32)c1C1C(CCN)C1(C)C (stereo not given),i,i,i,65,i,i
CCOC(=O)c1c(NC(=O)/C=C/C(=O)O)sc(C)c1-c1ccc(C(C)(C)C)cc1,i,i,i,57,i,i
COc1ccc(NC2CCCN(C(=O)CCc3cccc(Cl)c3)C2)cc1 (stereo not given),i,i,i,i,i,i
Cc1ccc(S(=O)(=O)N(C)C)cc1NC(=S)Nc1cccc2ccccc12,i,i,i,i,46,i
CC(CC(=O)Nc1nnc(C(C)(C)C)s1)c1ccccc1 (stereo not given),i,i,i,i,i,i
COc1ccc(CCN(CC(=O)NC2CCCC2)C(=O)Cn2nnc(-c3ccc(C)o3)n2)cc1OC,i,i,i,i,i,i
COc1ccccc1-c1cc(C(=O)NC(C)c2ccccc2)no1 (stereo not given),i,i,i,i,i,i
COc1ccc(Nc2ncnc3c2oc2ccccc23)cc1,i,i,i,i,i,55.9
CCOc1ccc(N/C(C)=C/C(=O)c2ccc(C)o2)cc1,i,i,i,60,i,i
FC(F)(F)c1cc(-c2ccco2)nc(-n2cnc3ccccc32)n1,i,i,i,i,i,i
COc1ccc(-c2[nH]ncc2CN2CCC(C(=O)c3ccc(F)cc3)CC2)cc1,i,i,i,i,i,i
O=C(Nc1ccc(NC(=O)c2ccccc2F)cn1)c1ccco1,i,i,i,i,i,i
CCCCN(C(=O)CSc1nnc(Nc2ccccc2)s1)c1c(N)n(CCC)c(=O)[nH]c1=O,i,i,nt,i,i,nt
C/C(CCC12CC3CC(CC(C3)C1)C2)=N\NC(N)=S,i,i,i,i,i,i
Cc1cc(C)c(OCCCNCc2ccccc2)c(Br)c1,i,i,i,i,i,i
SMILES,697 NFkB inh,Jurkat NFkB inh,HSF1 inhib,T cruzi inh,GPR7 antag,HSF1 activator
COC(=O)c1ccc2c(c1O)C(=O)c1ccccc1C2=O,i,i,i,i,i,100
O=C(Nc1ccc(N=Nc2ccccc2)cc1)c1ccc(Cl)cc1Cl,i,i,i,i,i,i
C/C(CC(=O)Nc1ccc(Cl)c(Cl)c1)=N\NC(=O)C(=O)N1CCCCC1,i,i,i,i,i,54.3
COc1ccc(S(=O)(=O)N2CCC3(CC2)OCCN3S(=O)(=O)c2ccc(C)cc2)cc1OC,i,i,i,i,nt,i
CNS(=O)(=O)c1cccc(C(=O)OCc2csc(-c3ccccc3)n2)c1,i,i,i,i,i,67
O=C(CCc1ccc(Oc2cc([N+](=O)[O-])cc([N+](=O)[O-])c2)cc1)NC1CCCC1,i,i,i,62.7,i,i
Cc1ccc(/C=C/C(=O)OCC(=O)NCCN2C(=O)CSC2=O)o1,i,i,-72.9,i,i,i
Cc1ccc(C2CC(c3ccco3)n3ncnc3N2)cc1 (stereo not given),i,i,i,i,i,i
O=C(Oc1cccc([N+](=O)[O-])c1)c1cc(-c2ccccc2)nc2ccccc12,i,i,i,i,i,75
CC(=O)NCCC(=O)Nc1sc2c(c1-c1nc3ccccc3[nH]1)CCCC2,i,i,i,i,i,i
COc1ccc2cc1Oc1ccc(cc1)CC1c3c(cc(OC)c4c3Oc3cc5c(cc3O4)CCNC5C2)CCN1C (stereo not given),i,i,i,65.9,i,i
CC(=O)N1CCC(=NNC(=O)c2cccs2)CC1,i,i,i,i,i,55
CCCN1C(=O)/C(=C/c2c(NCCCOC(C)C)nc3c(C)cccn3c2=O)SC1=S,i,i,i,i,i,i
CCN(CC)c1ccc2cc(C(C)=O)c(=O)oc2c1,i,i,i,i,i,i
CCC(C)(C(=O)NC1CCCC1)N(C(=O)CNC(C)=O)c1ccccc1 (stereo not given),i,i,i,i,19,i
CCOc1cc(S(=O)(=O)N(Cc2ccccc2)Cc2ccccc2)c(OCC)cc1-n1cnnn1,nt,nt,i,i,i,i
O=C(NCC1CCCO1)c1ccc(-c2ccccc2Cl)o1 (stereo not given),i,i,i,i,nt,59
CCOC(=O)CSC1=C(C#N)C(c2ccccc2C)C2=C(CCCC2=O)N1 (stereo not given),i,i,-85,i,i,i
Nc1ccc(S(=O)(=O)c2cccc(N)c2)cc1,i,i,i,i,i,i
O=C(CCl)Nc1ccc(-c2ccccc2)cc1,i,i,?,60.8,i,i
COC(=O)/C(=C\Nc1ccccc1N)c1ncc(C(F)(F)F)cc1Cl,i,i,i,i,i,137.8
Brc1ccc(-c2nnc(-c3ccco3)o2)cc1,i,i,i,i,i,62.7
O=c1[nH]c(SCc2ccc(Cl)cc2)nc2c1CCC2,i,i,i,i,i,i
CC1CCC(C(C)C)C(OC(=O)C[n+]2cc(-c3ccc(Cl)cc3)n3c2CCCCC3)C1 (stereo not given),i,i,i,56.0,59.0,i
CCCc1nc2c(ccc3ccccc32)cc1CC,i,i,i,i,i,i
Cc1sc(NC(=O)c2ccccc2F)c(CN2CCCCC2)c1C,i,i,i,i,i,58
O=C(Nc1cccc(O)c1)c1cc(-c2ccccc2Cl)on1,i,i,-58,i,i,i

# High-throughput results as filed in PubChem BioAssay.
